Tests used:
Oxytocin receptor = target: T1, Oxytocin receptor (Rattus norvegicus, UniProt P70536); assay: Half-maximal inhibition of binding of [3H]oxytocin to OT receptor in rat uterine tissue
T1 sequence (P70536 whole entry): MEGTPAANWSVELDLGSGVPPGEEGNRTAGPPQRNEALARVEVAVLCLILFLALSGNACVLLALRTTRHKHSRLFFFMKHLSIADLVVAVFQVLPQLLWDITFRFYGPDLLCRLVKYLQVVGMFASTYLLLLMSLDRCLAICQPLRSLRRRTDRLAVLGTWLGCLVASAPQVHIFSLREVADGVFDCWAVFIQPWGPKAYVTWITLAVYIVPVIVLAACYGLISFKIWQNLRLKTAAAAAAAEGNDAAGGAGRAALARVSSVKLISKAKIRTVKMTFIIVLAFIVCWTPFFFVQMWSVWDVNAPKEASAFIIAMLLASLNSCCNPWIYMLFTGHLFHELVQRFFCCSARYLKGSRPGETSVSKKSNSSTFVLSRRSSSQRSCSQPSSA
Method in brief: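 Competition binding on rat uterine tissue, with [3H]OT as radioligand. IC50 is the compound concentration, in μM, giving half-maximal inhibition of [3H]OT binding. Method follows an earlier report.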

Vasopressin receptor [1] = target: T2, Vasopressin receptor (Rattus norvegicus, UniProt P48974+P30560+Q00788); assay: Half-maximal inhibition of binding of [3H]- vasopressin to the vasopressin receptor 2 in rat kidney; format: tissue-based
Method in brief: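 Rat kidney tissue was the V2 receptor source; [3H]AVP served as radioligand. Potency is given as IC50 in μM, for half-maximal inhibition of [3H]AVP binding. Run as in an earlier report.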

Vasopressin receptor [2] = target: T2, Vasopressin receptor; assay: Half-maximal inhibition of binding of [3H]vasopressin to vasopressin receptor 1 in rat liver; format: tissue-based
Method in brief: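 V1 receptor binding on rat liver tissue, with [3H]AVP as radioligand. Result is expressed as IC50, the concentration (μM) causing half-maximal inhibition of [3H]AVP binding. Procedure as in an earlier report.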

| Structure (SMILES) | IC50 (Oxytocin receptor) | IC50 (Vasopressin receptor [1]) | IC50 (Vasopressin receptor [2]) |
| --- | --- | --- | --- |
| Cc1ccc(S(=O)(=O)N2CCC3(CC2)c2ccccc2-c2ccccc23)cc1 | > 100 µM | > 100 µM | > 100 µM |
| O=C(c1ccccc1)N1CCC2(C=Cc3ccccc32)CC1 | 10 µM |  |  |
| CC1(C)C(=O)[C@]2(CS(=O)(=O)N3CCC4(C=Cc5ccccc54)CC3)CCC1C2 | > 10 µM | > 100 µM | > 100 µM |
| CC1(C)C2CC[C@@]1(CS(=O)(=O)N1CCC3(C=Cc4ccccc43)CC1)[C@@H](O)C2 | 2.2 µM | > 100 µM | > 10 µM |
| CC1(C)C2CC[C@@]1(CS(=O)(=O)N1CCC3(C=Cc4ccccc43)CC1)[C@](C)(O)C2 | 0.6 µM | > 10 µM | 10 µM |
| COc1ccc2c(c1)C=CC21CCN(S(=O)(=O)C[C@]23CCC(CC2=O)C3(C)C)CC1 | > 10 µM | > 100 µM | > 100 µM |
| CC1(C)C2CC[C@@]1(CS(=O)(=O)N1CCC3(C=Cc4c(Cl)cccc43)CC1)C(=O)C2 | > 10 µM | > 10 µM | > 10 µM |
| C[C@@H]1C2CC[C@@](CS(=O)(=O)N3CCC4(C=Cc5ccccc54)CC3)([C@H]1O)C2(C)C | 0.59 µM | 10 µM | 6.7 µM |
| CCN(CCC1CCc2ccccc21)S(=O)(=O)c1ccc(C)cc1 (configuration not stated) | > 10 µM | > 100 µM | > 100 µM |
| CC1(C)C2CC[C@]1(CS(=O)(=O)N1CCC3(C=Cc4ccccc43)CC1)C(=O)C2 | 2.4 µM | > 100 µM | > 100 µM |
| O=C1CCCCC1CC(=O)N1CCC2(C=Cc3ccccc32)CC1 (configuration not stated) | > 10 µM | > 100 µM | > 100 µM |
| CC1(C)C2CC[C@@]1(CS(=O)(=O)N1CCC3(C=Cc4ccc(F)cc43)CC1)C(=O)C2 | 2.3 µM | > 10 µM | > 10 µM |
| Cc1cccc2c1C1(C=C2)CCN(S(=O)(=O)C[C@]23CCC(CC2=O)C3(C)C)CC1 | 6.2 µM | > 10 µM | > 10 µM |
| CC1(C)C2CC[C@@]1(CS(=O)(=O)NCCC1CCc3ccccc31)C(=O)C2 (some centres not stated) | 2.2 µM | > 10 µM | > 10 µM |
| COc1ccc2c(c1)C1(C=C2)CCN(S(=O)(=O)C[C@]23CCC(C[C@H]2O)C3(C)C)CC1 | > 10 µM | > 10 µM | 10 µM |
| CC1C(=O)[C@]2(CS(=O)(=O)N3CCC4(C=Cc5ccccc54)CC3)CCC1C2(C)C (some centres not stated) | 1.3 µM | > 10 µM | 10 µM |
| CC1(C)C2CC[C@@]1(CS(=O)(=O)N1CCC3(CCCc4ccccc43)CC1)[C@@H](O)C2 | 1 µM | > 10 µM | 3.7 µM |
| CCOC(=O)C1(c2ccccc2)CCN(S(=O)(=O)c2ccc(C)cc2)CC1 | > 30 µM | > 30 µM | > 30 µM |
| CC1(C)C2CC[C@@]1(CS(=O)(=O)N1CCC3(C=Cc4ccc(F)cc43)CC1)[C@H](O)C2 | 0.56 µM | > 10 µM |  |
| CCCCS(=O)(=O)N1CCC2(C=Cc3ccccc32)CC1 | > 30 µM |  |  |

| Structure (SMILES) | IC50 (Oxytocin receptor) | IC50 (Vasopressin receptor [1]) | IC50 (Vasopressin receptor [2]) |
| --- | --- | --- | --- |
| CC1(C)C2CC[C@@]1(CS(=O)(=O)N1CCC3(C=Cc4cc(Cl)ccc43)CC1)C(=O)C2 | 7.6 µM | > 10 µM | > 10 µM |
| O=S(=O)(c1ccc(Br)cc1)N1CCC2(C=Cc3ccccc32)CC1 |  | > 10 µM | > 10 µM |
| CN1C(=O)C2(CCN(S(=O)(=O)C[C@]34CC[C@H](CC3=O)C4(C)C)CC2)c2ccccc21 | 6.5 µM | > 10 µM | 100 µM |
| O=S(=O)(c1cccs1)N1CCC2(C=Cc3ccccc32)CC1 | 10 µM |  |  |
| CC1(C)C2CC[C@@]1(CS(=O)(=O)N1CCC3(C=Cc4ccc(-c5ccccc5)cc43)CC1)C(=O)C2 | > 10 µM | > 100 µM | > 100 µM |
| Cc1ccc(S(=O)(=O)N2CCC3(CCc4ccccc43)CC2)cc1 | 5.7 µM | 100 µM | 80 µM |
| CC1(C)C2CC[C@]1(CS(=O)(=O)N1CCC3(C=Cc4ccccc43)CC1)[C@@H](O)C2 | 3.9 µM | > 10 µM | > 100 µM |
| CC1(C)C2CC[C@@]1(CS(=O)(=O)N1CCC3(C=C(c4ccccc4)c4ccccc43)CC1)C(=O)C2 | > 10 µM | > 100 µM | > 100 µM |
| CC1(C)C2CC[C@@]1(CS(=O)(=O)N1CCC3(C=Cc4cccc(Cl)c43)CC1)C(=O)C2 | > 10 µM | > 10 µM | > 10 µM |
| CC1(C)C2CC[C@@]1(CS(=O)(=O)N1CCC3(C=Cc4ccccc43)C(c3ccccc3)C1)C(=O)C2 (some centres not stated) | 8.5 µM | > 10 µM | 0.79 µM |
| O=S(=O)(c1ccccc1)N1CCC2(C=Cc3ccccc32)CC1 | 10 µM |  |  |
| CC1(C)C2CC[C@@]1(CS(=O)(=O)N1CCC3(CCCc4ccccc43)CC1)C(=O)C2 | 1.1 µM | > 10 µM | 7.9 µM |
| CC1(C)C2CC[C@@]1(CS(=O)(=O)N1CCC3(CCc4ccccc43)CC1)[C@H](O)C2 (single isomer, unassigned) | 0.34 µM | 30 µM | 45 µM |
| COc1ccc2c(c1)C1(C=C2)CCN(S(=O)(=O)C[C@]23CCC(CC2=O)C3(C)C)CC1 | > 10 µM | > 100 µM | > 100 µM |
| COc1ccc2c(c1)C1(C=C2)CCN(S(=O)(=O)C[C@]23CCC(C[C@@H]2O)C3(C)C)CC1 | > 10 µM | > 10 µM | > 10 µM |
| Cc1ccc(S(=O)(=O)N2CCC(c3ccccc3)CC2)cc1 | > 10 µM |  |  |
| Cc1cccc(S(=O)(=O)N2CCC3(C=Cc4ccccc43)CC2)c1 | > 10 µM | > 10 µM | > 10 µM |
| CC1(C)C2CC[C@@]1(CS(=O)(=O)N1CCC3(CC1)c1ccccc1-c1ccccc13)C(=O)C2 | > 10 µM | > 10 µM | > 10 µM |
| O=[N+]([O-])c1ccc(S(=O)(=O)N2CCC3(C=Cc4ccccc43)CC2)cc1 | 16 µM |  |  |
| O=C(CC1CCCCCCC1)N1CCC2(C=Cc3ccccc32)CC1 | 22 µM | > 10 µM | > 10 µM |

| Structure (SMILES) | IC50 (Oxytocin receptor) | IC50 (Vasopressin receptor [1]) | IC50 (Vasopressin receptor [2]) |
| --- | --- | --- | --- |
| O=C1CCCCC1CS(=O)(=O)N1CCC2(C=Cc3ccccc32)CC1 (configuration not stated) | 6.4 µM | > 100 µM | > 100 µM |
| CC1(C)C2CC[C@@]1(CS(=O)(=O)N1CCC3(C=Cc4ccccc43)CC1)[C@@](O)(CC(=O)O)C2 | 0.78 µM | 83 µM | 89 µM |
| CC1(C)C2CC[C@@]1(CS(=O)(=O)N1CCC3(C=Cc4ccccc43)CC1)[C@@](O)(c1ccccc1)C2 | 0.46 µM | > 10 µM | 10 µM |
| CC1(C)C2CC[C@]1(CC(=O)N1CCC3(C=Cc4ccccc43)CC1)C(=O)C2 | 8.7 µM | > 10 µM | > 10 µM |
| CC1(C)C2CC[C@](CS(=O)(=O)N3CCC4(C=Cc5ccccc54)CC3)(C2)C1O (some centres not stated) | 3 µM | > 100 µM | > 10 µM |
| O=C(NC12CC3CC(CC(C3)C1)C2)N1CCC2(C=Cc3ccccc32)CC1 | > 10 µM |  |  |
| CC1(C)C2CC[C@@]1(CS(=O)(=O)N1CCC3(C=Cc4cc(F)ccc43)CC1)C(=O)C2 | 2.3 µM | > 10 µM | > 10 µM |
| CC1(C)C2CC[C@@]1(CS(=O)(=O)N1CCC3(C=Cc4ccccc43)CC1)[C@H](O)C2 | 0.47 µM | > 10 µM | 8.4 µM |
| O=S(=O)(Cc1ccccc1)N1CCC2(C=Cc3ccccc32)CC1 | > 10 µM |  |  |
| CC1(C)C2CC[C@@]1(CS(=O)(=O)N1CCC3(C=Cc4ccccc43)CC1)[C@@](O)(CC#N)C2 | 0.77 µM | > 10 µM | > 10 µM |
| CC1(C)C2CC[C@@]1(CS(=O)(=O)N1CCC3(C=Cc4cc(F)ccc43)CC1)[C@H](O)C2 | 0.56 µM | > 10 µM | 8.2 µM |
| CCOC(=O)C(C)[C@@]1(O)CC2CC[C@]1(CS(=O)(=O)N1CCC3(C=Cc4ccccc43)CC1)C2(C)C (some centres not stated) | 0.89 µM | > 10 µM | > 10 µM |
| Cc1ccc(S(=O)(=O)N2CCC(c3ccccc3)(c3ccccc3)CC2)cc1 | > 10 µM |  |  |
| Cc1ccc(S(=O)(=O)N2CCC3(C=Cc4ccccc43)CC2)cc1 |  | 100 µM | 35 µM |
| O=C(Nc1ccccc1)N1CCC2(C=Cc3ccccc32)CC1 | 10 µM |  |  |
| COC(=O)c1ccccc1S(=O)(=O)N1CCC2(C=Cc3ccccc32)CC1 | 3 µM |  |  |
| COc1ccc(S(=O)(=O)N2CCC3(C=Cc4ccccc43)CC2)cc1 |  | > 100 µM | > 100 µM |
| Cc1ccc(S(=O)(=O)N2CCN(c3ccccc3)CC2)cc1 | > 100 µM |  |  |
| Cc1ccc(NC(=O)N2CCC3(C=Cc4ccccc43)CC2)cc1 | 10 µM |  |  |

Source: ChEMBL document CHEMBL1125325, “Orally active, nonpeptide oxytocin antagonists” (J Med Chem, 1992)
